Reference: ChEMBL document CHEMBL1143713, “Antimitotic activities of 2-phenylindole-3-carbaldehydes in human breast cancer cells” (Bioorg Med Chem, 2007)
Calls of active or inactive are those of the source. No cut-off for these calls is given here.

Key:
[1] = system: MDA-MB-231; test: Antiproliferative activity against human MDA-MB-231 cells after 4 days; assay type: functional, cell-based; settings: MDA-MB-231, 96 h
[2] = system: MCF7; test: Antiproliferative activity against human MCF7 cells after 5 days; assay type: functional, cell-based; settings: MCF7, 120 h
[3] = system: MDA-MB-231; test: Cell cycle arrest in MDA-MB-231 cells by accumulation at G2/M phase after 24 hrs by flow cytometry; assay type: functional, cell-based; settings: Homo sapiens
Summary of the method: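 MDA-MB 231 cells at 70–80% confluence exposed 24 h to compounds diluted from DMF stocks (0.1% DMF final), various concentrations, vincristine reference. Cells trypsinized, fixed in 70% ethanol, DNA-extracted, stained with propidium iodide ≥30 min at room temperature. 8000–15,000 events per sample by flow cytometry; sub-G1, G0/G1, S, G2/M fractions. Representative of two experiments.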

[4] = target: Tubulin; test: Inhibition of tubulin polymerization by microplate assay; assay type: protein-complex assay, Homo sapiens
Summary of the method: (§1)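 Commercial microplate tubulin kit in G-PEM buffer with 5% glycerol. Compounds from DMSO stocks, diluted 1:10 in G-PEM, added to wells prewarmed to 37 °C. Cold tubulin added; absorbance at 355 nm read every minute over about 28–30 min at 37 °C after shift from 2 °C. Solvent controls; colchicine and docetaxel as references.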

[5] = Inhibition of temperature-induced tubulin polymerization of calf brain; design: species or system Bos taurus
Summary of the method: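 Tubulin from fresh calf brain cortex, purified by temperature-dependent polymerization/depolymerization cycles and checked by PAGE, in PEMG buffer. Supernatant mixed with compound in DMSO at varying concentrations, preincubated 15 min at 37 °C, chilled, then 25 mM GTP solution added. Temperature switched from 2 to 37 °C in cuvettes; turbidity at 350 nm over 20 min. Mean of two controls = 100%; IC50 from three independent experiments.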

[6] = target: Tubulin (Homo sapiens) (UniProt P68371+Q9H4B7+P0DPH7+P68366+Q13509+Q71U36+P04350+Q3ZCM7+P07437+P68363+Q9BQE3+Q6PEY2+Q13885+Q9BVA1+Q9BUF5); test: Inhibition of tubulin polymerization at 5 uM by microplate assay; assay type: protein-complex assay; summary of the method: as §1
[7] = system: U-87MG ATCC; test: Effect on cell morphology in human U87 cells assessed as condensation of microtubule around the nucleus and loss of function at 50 nM after 3 hrs; assay type: functional, cell-based
Summary of the method: (§2)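 U-87 MG glioma cells at 75% confluence treated 3 h at 37 °C; vehicle ethanol. Fixed in 4% paraformaldehyde, permeabilized with 1% Triton X-100. Chromatin stained with SYTOX Green; microtubules with mouse anti-α-tubulin and Cy5 goat anti-mouse antibody (1:200). Imaged by confocal laser scanning microscopy.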

[8] = system: U-87MG ATCC; test: Effect on cell morphology in human U87 cells assessed as disruption of microtubule network and loss of function at 10 nM after 3 hrs; assay type: functional, cell-based; summary of the method: as §2

CCCCc1ccc2[nH]c(-c3ccc(OC)cc3)c(/C=N\C)c2c1
IC50 [1]: 0.006 µM
IC50 [2]: 0.027 µM
Activity [3]: Active
IC50 [4]: 1.2 µM

COc1cccc(-c2[nH]c3cc(OC)ccc3c2C=O)c1
IC50 [1]: 1.03 µM
IC50 [2]: 0.39 µM

COc1ccc(-c2[nH]c3cc(OC)ccc3c2C=O)cc1
IC50 [1]: 0.035 µM
IC50 [2]: 0.16 µM
IC50 [5]: 1.5 µM

CCCCc1ccc2[nH]c(-c3ccc(OC)cc3)c(C=O)c2c1
IC50 [1]: 0.0067 µM
IC50 [2]: 0.022 µM
Activity [3]: Active
inhibition [6]: 23%
Activity [7]: Active

COc1ccc(-c2[nH]c3cc(F)ccc3c2C=O)cc1
IC50 [1]: 0.059 µM
IC50 [5]: 1.8 µM

COc1ccc(-c2[nH]c3ccc(C)cc3c2C=O)cc1
IC50 [1]: 0.086 µM
IC50 [2]: 0.14 µM
Activity [3]: Active

CCCCc1ccc2[nH]c(-c3ccc(C(F)(F)F)cc3)c(/C=N\O)c2c1
IC50 [1]: 0.497 µM
IC50 [2]: 1.66 µM

COc1ccc(-c2[nH]c3cc(Cl)ccc3c2C=O)cc1
IC50 [1]: 0.027 µM
IC50 [2]: 0.065 µM

CCCCCCc1ccc2[nH]c(-c3ccc(C(F)(F)F)cc3)c(C=O)c2c1
IC50 [1]: 0.043 µM
IC50 [2]: 0.022 µM

COc1ccc(-c2[nH]c3ccc(C(C)C)cc3c2C=O)cc1
IC50 [1]: 0.029 µM
IC50 [2]: 0.097 µM

C/N=C\c1c(-c2ccc(OC)cc2)[nH]c2cc(OC)ccc12
IC50 [1]: 0.034 µM
IC50 [2]: 0.22 µM
IC50 [5]: 1.8 µM

COc1ccc(-c2[nH]c3ccc(CC(C)C)cc3c2C=O)cc1
IC50 [1]: 0.072 µM
IC50 [2]: 0.18 µM

CCCCc1ccc2[nH]c(-c3ccc(OC)cc3)c(/C=N\O)c2c1
IC50 [1]: 0.04 µM
IC50 [2]: 0.212 µM
Activity [3]: Active

COc1ccc(-c2[nH]c3ccc(OC)cc3c2C=O)cc1
IC50 [5]: 4 µM

CCCCc1ccc2[nH]c(-c3ccc(C(F)(F)F)cc3)c(C=O)c2c1
IC50 [1]: 0.033 µM
IC50 [2]: 0.066 µM
Activity [3]: Active
Activity [6]: inactive

CCCCc1ccc2[nH]c(-c3ccc(CC)cc3)c(C=O)c2c1
IC50 [1]: 0.027 µM
IC50 [2]: 0.058 µM
Activity [3]: Active

COc1ccc2c(C=O)c(-c3ccc(OC)c(OC)c3)[nH]c2c1
IC50 [1]: 0.27 µM
IC50 [2]: 0.02 µM

CCCCc1ccc(-c2[nH]c3ccc(CC)cc3c2C=O)cc1
IC50 [1]: 0.3 µM
IC50 [2]: 0.2 µM

CCCCCc1ccc2[nH]c(-c3ccc(C(F)(F)F)cc3)c(C=O)c2c1
IC50 [1]: 0.042 µM
IC50 [2]: 0.067 µM

CCCc1ccc2[nH]c(-c3ccc(OC)cc3)c(C=O)c2c1
IC50 [1]: 0.02 µM
IC50 [2]: 0.054 µM

CCCCCc1ccc2[nH]c(-c3ccc(OC)cc3)c(C=O)c2c1
IC50 [1]: 0.0055 µM
IC50 [2]: 0.02 µM

CCCCCCc1ccc2[nH]c(-c3ccc(OC)cc3)c(C=O)c2c1
IC50 [1]: 0.0074 µM
IC50 [2]: 0.006 µM
Activity [3]: Active

COc1ccc2c(C=O)c(-c3ccc(C)cc3)[nH]c2c1
IC50 [1]: 0.031 µM
IC50 [2]: 0.1 µM

CCCCc1ccc2[nH]c(-c3ccc(F)cc3)c(C=O)c2c1
IC50 [1]: 0.35 µM
IC50 [2]: 0.2 µM

CCCCc1ccc2[nH]c(-c3ccc(C)cc3)c(C=O)c2c1
IC50 [1]: 0.034 µM
IC50 [2]: 0.054 µM
Activity [3]: Active

Cc1ccc(-c2[nH]c3cc(Cl)ccc3c2C=O)cc1
IC50 [1]: 0.0078 µM
IC50 [2]: 0.037 µM

COc1ccc(-c2[nH]c3ccc(F)cc3c2C=O)cc1
IC50 [1]: 0.54 µM
IC50 [2]: 0.24 µM

COc1ccc(-c2[nH]c3cc(Cl)c(C)cc3c2C=O)cc1
IC50 [1]: 0.026 µM
IC50 [2]: 0.062 µM

CCCCCc1ccc2[nH]c(-c3ccc(OC)cc3)c(/C=N\C)c2c1
IC50 [1]: 0.006 µM
IC50 [2]: 0.021 µM

Cc1ccc(-c2[nH]c3ccc(C)cc3c2C=O)cc1
IC50 [1]: 0.048 µM
IC50 [2]: 0.165 µM

COc1ccc2c(C=O)c(-c3ccc(OC)c(O)c3)[nH]c2c1
IC50 [1]: 0.8 µM
IC50 [2]: 1.65 µM

CCCCc1ccc2[nH]c(-c3ccc(C(F)(F)F)cc3)c(/C=N\C)c2c1
IC50 [1]: 0.032 µM
IC50 [2]: 0.14 µM

CC[C@]1(O)C[C@H]2CN(CCc3c([nH]c4ccccc34)[C@@](C(=O)OC)(c3cc4c(cc3OC)N(C=O)[C@H]3[C@@](O)(C(=O)OC)[C@H](OC(C)=O)[C@]5(CC)C=CCN6CC[C@]43[C@@H]65)C2)C1
Activity [3]: Active
Activity [8]: Active

COc1ccc(-c2[nH]c3ccc(C(C)(C)C)cc3c2C=O)cc1
IC50 [1]: 0.28 µM
IC50 [2]: 0.58 µM
